In one data set the test system is HCT-15. The data set can be described thus: Inhibition of human HCT-15 (human colon adenocarcinoma, MDR positive) cell growth. In kind it is functional, cell-based. Put shortly: (§1)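 Sulforhodamine B assay following the NCI protocol. HCT-15 and NCI-H460 cells were exposed to final concentrations of 10^-11 to 10^-4 M and grown for 48 h at 37 °C in 5% CO2. […] Cells were TCA-fixed and stained, dye was solubilized in Tris, and absorbance was read. IC50 came from nonlinear regression as the geometric mean of at least two independent runs.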

The test system of another data set is NCI-H460. The data set can be described thus: Inhibition of human NCI-H460 (human lung large cell carcinoma, MDR negative) cell growth. In kind it is functional, cell-based. Put shortly:
as §1

In another data set the target is Tubulin beta chain (Bos taurus, UniProt Q6B856). The data set can be described thus: Concentration needed to inhibit tubulin polymerization by 50%. In kind it is functional. The gist of the method:
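Microtubule protein was purified from bovine brain, or purified tubulin in glycerol was used. Tubulin, buffer and GTP were prechilled to 4 °C, then added to wells containing drug or solvent. Polymerization ran at 37 °C, with light scattering followed at 340 nm for 30 min. The degree of polymerization was taken from the AUC of the profile. IC50 came from nonlinear regression as the geometric mean of at least two independent runs.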

Data set [1] is described as follows: Oral bioavailability in dog. In kind it is ADME, organism-based, Canis lupus familiaris. The conditions noted are these: in vivo. Put shortly:
(§2)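 Two animals were used in each dosing group, each given 5 mg/kg either orally or iv. Plasma Cmax, oral AUC and bioavailability are the average of the two animals.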

The nature of data set [2]: The oral Area under the plasma concentration curve(AUC) measured;when administered perorally. In kind it is ADME. Put shortly:
as §2

Data set [3] is described as follows: Oral bioavailability in monkey. In kind it is ADME, organism-based. As to conditions: primates, in vivo. Put shortly:
as §2

Data set [4] can be described thus: Maximum concentration of compound present in plasma measured. The format is ADME, organism-based. Put shortly: as §2
Data set [5] can be described thus: Bioavailability. In kind it is ADME, organism-based. As to conditions: eutheria, in vivo. The gist of the method:
as §2

Data set [6] is described as follows: Oral bioavailability in mouse. The format is ADME, organism-based. As to conditions: in vivo. Put shortly:
as §2

Data set [7] is described as follows: The oral Area under the plasma concentration curve(AUC) measured;when administered as perorally. In kind it is ADME. Put shortly:
as §2

Bounds are passed on as bounds.

Tubulin beta chain, sequence (Q6B856 whole entry): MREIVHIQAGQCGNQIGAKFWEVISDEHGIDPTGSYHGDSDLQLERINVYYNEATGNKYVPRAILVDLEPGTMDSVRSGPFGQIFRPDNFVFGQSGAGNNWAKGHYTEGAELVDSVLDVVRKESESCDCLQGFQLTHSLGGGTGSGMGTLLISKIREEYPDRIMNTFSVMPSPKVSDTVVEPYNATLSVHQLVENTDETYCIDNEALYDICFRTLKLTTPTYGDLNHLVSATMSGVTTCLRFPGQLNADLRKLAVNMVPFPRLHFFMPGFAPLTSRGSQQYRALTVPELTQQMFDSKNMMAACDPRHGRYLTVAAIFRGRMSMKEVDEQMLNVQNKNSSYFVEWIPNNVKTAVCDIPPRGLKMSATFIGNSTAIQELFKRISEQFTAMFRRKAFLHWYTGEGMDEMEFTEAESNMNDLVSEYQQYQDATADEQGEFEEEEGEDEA

For the molecule `COc1ccc(-c2ocnc2-c2cc(OC)c(OC)c(OC)c2)cc1O`, the 50% inhibitory concentration (IC50) amounted to 2.2 nM in the data set on HCT-15, 2.3 nM with NCI-H460 and 980 nM against Tubulin beta chain.
For `COc1ccc(-c2[nH]cnc2-c2cc(OC)c(OC)c(OC)c2)cc1O` the same measures were 10 nM, 11 nM and 730 nM.
For `COc1ccc(-c2[nH]cnc2-c2cc(OC)c(OC)c(OC)c2)cc1` the same measures were 7.8 nM, 7.2 nM and 2800 nM.
On to `COc1cc(-c2ncn(C)c2-c2ccc3ccn(C)c3c2)cc(OC)c1OC`, for which the bioavailability in [1] came to 44.5%; in data set [3] it was 12.5%; in [5] it was 32%; in data set [6] it was 24.2%. The IC50 in the data set on HCT-15 is 20 nM; in the data set with NCI-H460, 32 nM; against Tubulin beta chain, 2000 nM. In data set [2], this molecule had an exposure (AUC) of 461 ng·h/mL. The same molecule had a Cmax in data set [4] of 169 ng/mL.
As to `COc1ccc(-c2ncoc2-c2cc(OC)c(OC)c(OC)c2)cc1N`, the IC50 in the data set on HCT-15 stood at 7.2 nM; in the data set with NCI-H460 it was 11 nM. The molecule further displayed a bioavailability in [5] of 0%.
With `COc1ccc(-c2ncn(C)c2-c2cc(OC)c(OC)c(OC)c2)cc1N`, the 50% inhibitory concentration (IC50) with HCT-15 stood at 79 nM; in the data set with NCI-H460, 34 nM. The molecule also came in with an exposure (AUC) in [2] of 1500 ng·h/mL. Besides, the highest concentration (Cmax) in data set [4] is 623 ng/mL. In data set [5], the bioavailability was 29.9%.
As for `COc1ccc(-c2[nH]cnc2-c2cc(OC)c(OC)c(OC)c2)cc1N`, the half-maximal inhibitory concentration (IC50) with HCT-15 worked out at 8.1 nM; with NCI-H460, 8.5 nM; against Tubulin beta chain it was 680 nM. The AUC in data set [2] was less than 218 ng·h/mL. Moreover, in data set [4], the Cmax was less than 74 ng/mL. This molecule returned a bioavailability in data set [5] of 45%.
On to `COc1cc(-n2cncc2-c2ccc(N(C)C)cc2)cc(OC)c1OC`, for which the 50% inhibitory concentration (IC50) in the data set on HCT-15 is 36 nM; in the data set with NCI-H460, 79 nM; against Tubulin beta chain, 23000 nM.
As for `COc1cc(-c2c(-c3ccc4c(ccn4C)c3)ncn2C)cc(OC)c1OC`, the IC50 is 27 nM in the data set on HCT-15 and 51 nM in the data set with NCI-H460. In addition, in data set [2], the AUC stood at 112 ng·h/mL. In data set [4], this molecule showed a peak concentration (Cmax) of 70 ng/mL. Besides, in [5], the bioavailability amounted to 2.5%.
Regarding `COc1cc(-c2cncn2-c2ccc(N(C)C)cc2)cc(OC)c1OC`, the IC50 was 333 nM with HCT-15, 589 nM in the data set with NCI-H460 and 130000 nM against Tubulin beta chain. Further, in [4], the Cmax is less than 10 ng/mL. Further, the bioavailability in [5] worked out at 0.01%.
For the molecule `COc1cc(-c2ncoc2-c2ccc3c(ccn3C)c2)cc(OC)c1OC`, the 50% inhibitory concentration (IC50) in the data set with HCT-15 was 7.4 nM; in the data set with NCI-H460, 12 nM; against Tubulin beta chain, 790 nM.
Turning to `COc1cc(-c2[nH]c(-c3ccoc3)nc2-c2ccc(N(C)C)cc2)cc(OC)c1OC`, the IC50 in the data set on HCT-15 stood at 67 nM; in the data set with NCI-H460, 190 nM.
For `COc1ccc(-c2ccnn2-c2cc(OC)c(OC)c(OC)c2)cc1N` the same measures were 28 nM and 33 nM.
In the case of `COc1cc(-c2ncn(C)c2-c2cc(Cl)c3c(ccn3C)c2)cc(OC)c1OC`, the 50% inhibitory concentration (IC50) with HCT-15 and in the data set with NCI-H460 was 12 nM each time. Moreover, the exposure (AUC) in [2] was determined as 220 ng·h/mL. This molecule also yielded a Cmax in data set [4] of 130 ng/mL. The bioavailability in data set [5] was found to be 10.2%.
Take `COc1ccc(-c2cncn2-c2cc(OC)c(OC)c(OC)c2)cc1O`: the half-maximal inhibitory concentration (IC50) in the data set with HCT-15 worked out at 89 nM; in the data set with NCI-H460, 61 nM; against Tubulin beta chain, 7600 nM.
With `COc1cc(-c2ncn(C)c2-c2cc(F)c3c(ccn3C)c2)cc(OC)c1OC`, the IC50 with HCT-15 was 27 nM; with NCI-H460, 23 nM. In data set [2], this molecule gave an area under the curve (AUC) of 340 ng·h/mL. In [4], this molecule came in with a Cmax of 209 ng/mL. Besides, the bioavailability in data set [5] came to 12.3%.
In the case of `COc1cc(-n2cncc2-c2ccc3c(c2)CCN3C)cc(OC)c1OC`, the IC50 in the data set on HCT-15 came out at 58 nM; in the data set with NCI-H460, 150 nM; against Tubulin beta chain it was 48000 nM.
`COc1ccc(-c2[nH]cnc2-c2cc(OC)c(OC)c(OC)c2)cc1F`: the IC50 in the data set on HCT-15 and in the data set on NCI-H460 was 3.8 nM each time.
For `COc1cc(-n2cncc2-c2ccc3[nH]ccc3c2)cc(OC)c1OC`, the IC50 in the data set on HCT-15 came out at 350 nM; in the data set with NCI-H460, 540 nM; at Tubulin beta chain, 71000 nM.
The corresponding values for `COc1cc(-n2ccnc2-c2ccc(N(C)C)cc2)cc(OC)c1OC` are 80 nM, 270 nM and 35000 nM.
For the molecule `COc1ccc(-c2cncn2-c2cc(OC)c(OC)c(OC)c2)cc1N`, the half-maximal inhibitory concentration (IC50) with HCT-15 came out at 69 nM; in the data set with NCI-H460, 63 nM; on Tubulin beta chain, 7700 nM.
With `COc1cc(-n2cncc2-c2ccc(N)cc2)cc(OC)c1OC`, the 50% inhibitory concentration (IC50) with HCT-15 came to 7260 nM; in the data set on NCI-H460, 8550 nM.
Take `COc1cc(-c2[nH]cnc2-c2ccc3ccn(C)c3c2)cc(OC)c1OC`: the IC50 in the data set on HCT-15 amounted to 1.7 nM; in the data set with NCI-H460, 1.8 nM; on Tubulin beta chain it was 1100 nM. This molecule registered an area under the curve (AUC) in data set [2] of 14.2 ng·h/mL. In addition, in [4], the peak concentration (Cmax) is less than 10 ng/mL. This molecule also returned a bioavailability in data set [5] of 0.31%.
As to `COc1cc(-n2cncc2-c2ccc3c(ccn3C)c2)cc(OC)c1OC`, the half-inhibitory concentration (IC50) was determined as 14 nM with HCT-15, 19 nM in the data set with NCI-H460 and 1800 nM at Tubulin beta chain.
With `COc1ccc(-c2nc(C)oc2-c2cc(OC)c(OC)c(OC)c2)cc1O`, the figures for the IC50 in the data set with HCT-15 and in the data set on NCI-H460 were 15 nM and 35 nM, respectively.
`COc1ccc(-c2ocnc2-c2cc(OC)c(OC)c(OC)c2)cc1N`: the figures for the IC50 in the data set on HCT-15, with NCI-H460 and against Tubulin beta chain were 11 nM, 9.2 nM and 920 nM, respectively. The molecule also returned an AUC in data set [7] of 12 ng·h/mL. Further, the concentration in data set [4] peaked (Cmax) at 22 ng/mL. Further, the bioavailability in [5] was 0.5%.
As for `COc1ccc(-c2ncoc2-c2cc(OC)c3c(c2)OCO3)cc1N`, the values for the IC50 with HCT-15 and in the data set on NCI-H460 were 76 nM and 53 nM, respectively.
Take `COc1cc(-c2[nH]cnc2-c2ccc(N(C)C)cc2)cc(OC)c1OC`: the IC50 in the data set with HCT-15 amounted to 4.4 nM; in the data set on NCI-H460, 2 nM; against Tubulin beta chain, 3700 nM. Also, the exposure (AUC) in [2] was 16.2 ng·h/mL. The peak concentration (Cmax) in data set [4] is 15.1 ng/mL. Moreover, the bioavailability in data set [5] came out at 1.3%.
Consider `COc1cc(-c2nccnc2-c2ccc(N(C)C)cc2)cc(OC)c1OC`, for which the values for the IC50 in the data set with HCT-15 and in the data set on NCI-H460 were 303 nM and 707 nM, respectively.
As for `COc1ccc(-c2c(-c3cc(OC)c(OC)c(OC)c3)ncn2C)cc1N`, the bioavailability in data set [1] stood at 45.8%; in data set [3], 91.2%; in [5], 82.3%; in data set [6], 89.7%. Besides, the IC50 in the data set on HCT-15 amounted to 220 nM; with NCI-H460, 170 nM; on Tubulin beta chain, 31000 nM. The molecule also gave an AUC in data set [2] of 10800 ng·h/mL. The molecule further had a Cmax in data set [4] of 3860 ng/mL.
Take `COc1cc(-c2ncoc2-c2ccc(N(C)C)cc2)cc(OC)c1OC`: the IC50 in the data set with HCT-15 was determined as 18 nM; with NCI-H460 it was 41 nM; against Tubulin beta chain, 870 nM.

The values are drawn from ChEMBL document CHEMBL1135921, “Potent, orally active heterocycle-based combretastatin A-4 analogues: synthesis, structure-activity relationship, pharmacokinetics, and in vivo antitumor activity evaluation” (J Med Chem, 2002).
